# ChEMBL document CHEMBL4689842, “EUbOPEN Chemogenomics Library wave 1” (2021)
# Several values for one entry are separate records, joined by “and”; a condition that tells them apart may be missing. Identical values can stand only once.
# Test system: Fibroblast
# Assay: Multiplex assay against human fibroblast
# Type: toxicity, cell-based
# Outline: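 Cells were classed with CellPathfinder machine-learning gating, first as Hoechst high-intensity objects or normal cells, then (normal cells) as healthy, pyknosed or fragmented nuclei, and finally (pyknosed cells) as mitotic or apoptotic. Staining of live cells at seeding used Hoechst33342, BioTracker Green Microtubule Cytoskeleton Dye, MitoTracker Red and Annexin V Alexa Fluor 680, with imaging on a CQ1 microscope at 37°C and 5% CO2 after compound addition. Tubulin, mitochondrial-mass and membrane-permeability phenotypes are per cents of healthy-nucleus cells.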
# [1] = 12 h, 1 µM, compound concentration 1 uM, replicate 1
# [2] = 12 h, 1 µM, compound concentration 1 uM, replicate 2
# [3] = 12 h, 10 µM, compound concentration 10 uM, replicate 1
# [4] = 12 h, 10 µM, compound concentration 10 uM, replicate 2
# [5] = 24 h, 1 µM, compound concentration 1 uM, replicate 1
# [6] = 24 h, 1 µM, compound concentration 1 uM, replicate 2
# [7] = 24 h, 10 µM, compound concentration 10 uM, replicate 1
# [8] = 24 h, 10 µM, compound concentration 10 uM, replicate 2
# [9] = 48 h, 10 µM, compound concentration 10 uM, replicate 1
# [10] = 48 h, 10 µM, compound concentration 10 uM, replicate 2
structure (smiles),measurement,setting,value
CC(C)Oc1ccc(C(=O)N[C@H](CNC(=O)CN(C)C)Cc2ccc(-c3cn4cccc([C@H](C)O)c4n3)cc2)cc1Cl [GSK-923295A],Population Apoptotic (%),[1],71%
same,Population Fragmented Nuclei (%),[1],32%
same,Population Healthy Nuclei (%),[1],48%
same,Population Hoechst High Intensity Objects (%),[1],12%
same,Population Membrane Permeable-Phenotype (%),[1],9%
same,Population Mitochondria Different-Phenotype (%),[1],5%
same,Population Mitotic Cells (%),[1],28%
same,Population Normal (%),[1],87%
same,Population Pyknosed Nuclei (%),[1],18%
same,Population Tubulin-Different-Phenotype (%),[1],20%
same,Total Cell Count,[1],256
same,Population Apoptotic (%),[2],100%
same,Population Fragmented Nuclei (%),[2],49%
same,Population Healthy Nuclei (%),[2],43%
same,Population Hoechst High Intensity Objects (%),[2],31%
same,Population Mitochondria Different-Phenotype (%),[2],31%
same,Population Mitotic Cells (%),[2],0%
same,Population Normal (%),[2],68%
same,Population Pyknosed Nuclei (%),[2],7%
same,Population Tubulin-Different-Phenotype (%),[2],40%
same,Total Cell Count,[2],74
same,Population Apoptotic (%),[3],53% and 65%
same,Population Fragmented Nuclei (%),[3],34% and 27%
same,Population Healthy Nuclei (%),[3],34% and 50%
same,Population Hoechst High Intensity Objects (%),[3],30% and 28%
same,Population Mitochondria Different-Phenotype (%),[3],11% and 7%
same,Population Mitotic Cells (%),[3],46% and 34%
same,Population Normal (%),[3],69% and 71%
same,Population Pyknosed Nuclei (%),[3],30% and 21%
same,Population Tubulin-Different-Phenotype (%),[3],82% and 59%
same,Population Apoptotic (%),[4],75% and 30%
same,Population Healthy Nuclei (%),[4],28% and 73%
same,Population Membrane Permeable-Phenotype (%),[4],42% and 30%
same,Population Mitotic Cells (%),[4],25% and 69%
same,Population Normal (%),[4],65% and 97%
same,Population Pyknosed Nuclei (%),[4],16% and 17%
same,Population Tubulin-Different-Phenotype (%),[4],92% and 100%
same,Total Cell Count,[4],75 and 76
same,Population Apoptotic (%),[5],65%
same,Population Fragmented Nuclei (%),[5],27%
same,Population Healthy Nuclei (%),[5],58%
same,Population Hoechst High Intensity Objects (%),[5],18%
same,Population Membrane Permeable-Phenotype (%),[5],6%
same,Population Mitochondria Different-Phenotype (%),[5],7%
same,Population Mitotic Cells (%),[5],34%
same,Population Normal (%),[5],81%
same,Population Pyknosed Nuclei (%),[5],14%
same,Population Tubulin-Different-Phenotype (%),[5],10%
same,Total Cell Count,[5],266
same,Population Apoptotic (%),[6],100%
same,Population Fragmented Nuclei (%),[6],58%
same,Population Healthy Nuclei (%),[6],34%
same,Population Hoechst High Intensity Objects (%),[6],26%
same,Population Membrane Permeable-Phenotype (%),[6],10%
same,Population Mitochondria Different-Phenotype (%),[6],15%
same,Population Mitotic Cells (%),[6],0%
same,Population Normal (%),[6],73%
same,Population Pyknosed Nuclei (%),[6],6%
same,Population Tubulin-Different-Phenotype (%),[6],25%
same,Total Cell Count,[6],79
same,Population Apoptotic (%),[7],64% and 60%
same,Population Fragmented Nuclei (%),[7],34% and 27%
same,Population Healthy Nuclei (%),[7],44% and 54%
same,Population Hoechst High Intensity Objects (%),[7],34% and 39%
same,Population Membrane Permeable-Phenotype (%),[7],26% and 10%
same,Population Mitochondria Different-Phenotype (%),[7],26% and 11%
same,Population Mitotic Cells (%),[7],35% and 39%
same,Population Normal (%),[7],65% and 60%
same,Population Pyknosed Nuclei (%),[7],20% and 17%
same,Population Tubulin-Different-Phenotype (%),[7],76% and 61%
same,Population Apoptotic (%),[8],75% and 35%
same,Population Healthy Nuclei (%),[8],35% and 64%
same,Population Mitochondria Different-Phenotype (%),[8],96%
same,Population Mitotic Cells (%),[8],25% and 65%
same,Population Normal (%),[8],50% and 97%
same,Population Pyknosed Nuclei (%),[8],9% and 24%
same,Population Tubulin-Different-Phenotype (%),[8],73% and 100%
same,Total Cell Count,[8],83 and 72
same,Population Apoptotic (%),[9],71%
same,Population Fragmented Nuclei (%),[9],35%
same,Population Healthy Nuclei (%),[9],50%
same,Population Hoechst High Intensity Objects (%),[9],46%
same,Population Membrane Permeable-Phenotype (%),[9],11%
same,Population Mitochondria Different-Phenotype (%),[9],7%
same,Population Mitotic Cells (%),[9],28%
same,Population Normal (%),[9],53%
same,Population Pyknosed Nuclei (%),[9],13%
same,Population Tubulin-Different-Phenotype (%),[9],65%
same,Total Cell Count,[9],96
same,Population Apoptotic (%),[10],57%
same,Population Fragmented Nuclei (%),[10],32%
same,Population Healthy Nuclei (%),[10],55%
same,Population Hoechst High Intensity Objects (%),[10],35%
same,Population Membrane Permeable-Phenotype (%),[10],9%
same,Population Mitochondria Different-Phenotype (%),[10],6%
same,Population Mitotic Cells (%),[10],42%
same,Population Normal (%),[10],64%
same,Population Pyknosed Nuclei (%),[10],11%
same,Population Tubulin-Different-Phenotype (%),[10],71%
same,Total Cell Count,[10],281
CC(C)(C)c1cnc(CSc2cnc(NC(=O)C3CCNCC3)s2)o1 [BMS-387032],Population Apoptotic (%),[1],75%
same,Population Fragmented Nuclei (%),[1],25%
same,Population Healthy Nuclei (%),[1],56%
same,Population Hoechst High Intensity Objects (%),[1],12%
same,Population Membrane Permeable-Phenotype (%),[1],10%
same,Population Mitochondria Different-Phenotype (%),[1],10%
same,Population Mitotic Cells (%),[1],24%
same,Population Normal (%),[1],87%
same,Population Pyknosed Nuclei (%),[1],18%
same,Population Tubulin-Different-Phenotype (%),[1],11%
same,Total Cell Count,[1],199
same,Population Apoptotic (%),[2],50%
same,Population Fragmented Nuclei (%),[2],58%
same,Population Healthy Nuclei (%),[2],33%
same,Population Hoechst High Intensity Objects (%),[2],37%
same,Population Membrane Permeable-Phenotype (%),[2],5%
same,Population Mitochondria Different-Phenotype (%),[2],5%
same,Population Mitotic Cells (%),[2],50%
same,Population Normal (%),[2],62%
same,Population Pyknosed Nuclei (%),[2],7%
same,Population Tubulin-Different-Phenotype (%),[2],0%
same,Total Cell Count,[2],82
same,Population Apoptotic (%),[3],75%
same,Population Fragmented Nuclei (%),[3],28%
same,Population Healthy Nuclei (%),[3],54%
same,Population Hoechst High Intensity Objects (%),[3],8%
same,Population Membrane Permeable-Phenotype (%),[3],1%
same,Population Mitochondria Different-Phenotype (%),[3],21%
same,Population Mitotic Cells (%),[3],24%
same,Population Normal (%),[3],91%
same,Population Pyknosed Nuclei (%),[3],17%
same,Population Tubulin-Different-Phenotype (%),[3],32%
same,Total Cell Count,[3],207
same,Population Apoptotic (%),[4],54%
same,Population Fragmented Nuclei (%),[4],58%
same,Population Healthy Nuclei (%),[4],19%
same,Population Hoechst High Intensity Objects (%),[4],26%
same,Population Membrane Permeable-Phenotype (%),[4],0%
same,Population Mitochondria Different-Phenotype (%),[4],50%
same,Population Mitotic Cells (%),[4],45%
same,Population Normal (%),[4],73%
same,Population Pyknosed Nuclei (%),[4],21%
same,Population Tubulin-Different-Phenotype (%),[4],40%
same,Total Cell Count,[4],69
same,Population Apoptotic (%),[5],54%
same,Population Fragmented Nuclei (%),[5],30%
same,Population Healthy Nuclei (%),[5],47%
same,Population Hoechst High Intensity Objects (%),[5],12%
same,Population Membrane Permeable-Phenotype (%),[5],6%
same,Population Mitochondria Different-Phenotype (%),[5],4%
same,Population Mitotic Cells (%),[5],45%
same,Population Normal (%),[5],87%
same,Population Pyknosed Nuclei (%),[5],21%
same,Population Tubulin-Different-Phenotype (%),[5],10%
same,Total Cell Count,[5],197
same,Population Apoptotic (%),[6],62%
same,Population Fragmented Nuclei (%),[6],51%
same,Population Healthy Nuclei (%),[6],32%
same,Population Hoechst High Intensity Objects (%),[6],35%
same,Population Membrane Permeable-Phenotype (%),[6],5%
same,Population Mitochondria Different-Phenotype (%),[6],5%
same,Population Mitotic Cells (%),[6],37%
same,Population Normal (%),[6],65%
same,Population Pyknosed Nuclei (%),[6],15%
same,Population Tubulin-Different-Phenotype (%),[6],5%
same,Total Cell Count,[6],80
same,Population Apoptotic (%),[7],65%
same,Population Fragmented Nuclei (%),[7],34%
same,Population Healthy Nuclei (%),[7],48%
same,Population Hoechst High Intensity Objects (%),[7],8%
same,Population Membrane Permeable-Phenotype (%),[7],4%
same,Population Mitochondria Different-Phenotype (%),[7],29%
same,Population Mitotic Cells (%),[7],34%
same,Population Normal (%),[7],91%
same,Population Pyknosed Nuclei (%),[7],17%
same,Population Tubulin-Different-Phenotype (%),[7],54%
same,Total Cell Count,[7],196
same,Population Apoptotic (%),[8],62%
same,Population Fragmented Nuclei (%),[8],44%
same,Population Healthy Nuclei (%),[8],18%
same,Population Hoechst High Intensity Objects (%),[8],31%
same,Population Membrane Permeable-Phenotype (%),[8],0%
same,Population Mitochondria Different-Phenotype (%),[8],62%
same,Population Mitotic Cells (%),[8],37%
same,Population Normal (%),[8],68%
same,Population Pyknosed Nuclei (%),[8],37%
same,Population Tubulin-Different-Phenotype (%),[8],50%
same,Total Cell Count,[8],63
